According to paper PMC4135234 (Combinatorial chemistry & high throughput screening, 2014):
Values belong to the compound of their own block, whether it stands above or below them.

Experiments:
[1] = system: MSI; test: FP MSI RNA binding assay, statement does not separate MSI1 and MSI2; parameters: species or system human; conditions: 10 μM
[2] = target: T1, MSI2 (Homo sapiens, UniProt Q96DH6); test: FP probe displacement, 1536-well, MSI2; format: binding
How it was run: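 Displacement of 10 nM Cy3-C9-r(GUAGUAGU) probe from 1 μM GST-MSI2 was run as a dose response in 1536-well format, with FP read using Cy3 filters. IC50 for displacement came from two independent experiments, each performed in triplicate.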

[3] = target: T2, MSI1 (Homo sapiens, UniProt O43347); test: Orthogonal SYBR-based EMSA, inhibition of RNA binding to MSI1; conditions: 1 mM (LC), MSI Oligo #2 200 pmols, 1000 ng protein
[4] = target: T1, MSI2; test: Orthogonal SYBR-based EMSA, inhibition of RNA binding to MSI2; conditions: 1 mM (LC), MSI Oligo #2 200 pmols, 1000 ng protein
[5] = target: T3, LIN28A (Homo sapiens, UniProt Q9H9Z2); test: Orthogonal SYBR-based EMSA, inhibition of RNA binding to LIN28A; conditions: 1 mM (LC), MSI Oligo #2 200 pmols, 1000 ng protein
T3 sequence (Q9H9Z2 1-209): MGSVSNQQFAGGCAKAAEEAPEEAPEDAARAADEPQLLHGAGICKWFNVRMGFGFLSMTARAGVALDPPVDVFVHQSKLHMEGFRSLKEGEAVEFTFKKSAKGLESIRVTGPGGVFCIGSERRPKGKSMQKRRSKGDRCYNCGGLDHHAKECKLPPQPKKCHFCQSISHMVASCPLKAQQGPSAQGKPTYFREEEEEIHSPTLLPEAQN
How it was run: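 GST-LIN28A (1000 ng, E. coli-expressed) pre-incubated 30 min at room temperature in EMSA buffer with 1% DMSO, 10 μM test compound or 1 mM oleic acid. Then 200 pmols 15-nt ssRNA MSI Oligo #2 added for 30 min more (20 μL). Native 10% polyacrylamide TBE gel in chilled 0.5X TBE at 4°C, 100V, 2–2.5 h. 2X SYBR Safe stain, imaged. At least two repeats.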

[6] = target: T3, LIN28A; test: SYBR-based RNA EMSA, ssRNA oligo binding to GST-LIN28A; conditions: 200 pmols ssRNA oligo, 500 to 2500 ng GST-protein; symbols not defined
[7] = target: T2, MSI1; test: SYBR-based RNA EMSA, ssRNA oligo binding to GST-MSI1; conditions: 200 pmols ssRNA oligo, 500 to 2500 ng GST-protein; symbols not defined
[8] = target: T1, MSI2; test: SYBR-based RNA EMSA, ssRNA oligo binding to GST-MSI2; conditions: 200 pmols ssRNA oligo, 500 to 2500 ng GST-protein; symbols not defined

T1 sequence (Q96DH6 whole entry): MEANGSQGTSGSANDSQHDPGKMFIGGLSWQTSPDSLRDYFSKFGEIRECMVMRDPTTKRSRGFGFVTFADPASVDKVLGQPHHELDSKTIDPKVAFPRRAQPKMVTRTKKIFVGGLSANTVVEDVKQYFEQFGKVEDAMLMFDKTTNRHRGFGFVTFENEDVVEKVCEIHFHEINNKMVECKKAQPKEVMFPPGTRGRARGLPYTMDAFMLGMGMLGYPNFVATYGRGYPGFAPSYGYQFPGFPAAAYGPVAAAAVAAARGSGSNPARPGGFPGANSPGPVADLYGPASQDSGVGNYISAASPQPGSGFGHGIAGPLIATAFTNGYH
T2 sequence (O43347 whole entry): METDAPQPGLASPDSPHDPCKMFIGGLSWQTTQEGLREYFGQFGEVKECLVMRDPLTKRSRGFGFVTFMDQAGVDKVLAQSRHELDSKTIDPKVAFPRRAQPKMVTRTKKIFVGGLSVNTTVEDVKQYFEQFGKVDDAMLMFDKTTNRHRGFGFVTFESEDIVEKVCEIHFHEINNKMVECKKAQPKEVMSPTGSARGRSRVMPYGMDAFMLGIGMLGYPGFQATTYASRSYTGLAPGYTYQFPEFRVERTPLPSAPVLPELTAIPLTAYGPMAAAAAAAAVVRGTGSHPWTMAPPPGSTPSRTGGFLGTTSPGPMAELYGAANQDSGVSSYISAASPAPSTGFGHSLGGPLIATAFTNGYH

Compound: CC[C@@]1(O)C[C@H](O[C@H]2C[C@H](N(C)C)[C@H](O)[C@H](C)O2)c2c(cc3c(c2O)C(=O)c2c(O)cccc2C3=O)[C@H]1C(=O)OC [aklavine]
MSI inhibition activity in FP pilot screen, in words [1]: inhibiting MSI binding activity

Compound: CCCCCCCC/C=C\CCCCCCCC(=O)O [oleic acid, reference compound]
IC50 [2]: 29 ± 1.7 µM
% inhibition of RNA binding to MSI1 (EMSA) [3]: > 80%
% inhibition of RNA binding to MSI2 (EMSA) [4]: > 80%
% inhibition of RNA binding to LIN28A (EMSA) [5]: > 80%

MSI inhibition activity in FP pilot screen, in words [1]: inhibiting MSI binding activity
Compound: COc1cccc2c1C(=O)c1c(O)c3c(c(O)c1C2=O)C[C@@](O)(C(=O)CO)C[C@@H]3O[C@H]1C[C@H](N)[C@H](O)[C@H](C)O1 [doxorubicin, reference compound]

Compound: CC[C@@]1(O)C[C@H](O)c2c(cc3c(c2O)C(=O)c2c(O)ccc(O)c2C3=O)[C@H]1C(=O)OC [rutilantinone]
MSI inhibition activity in FP pilot screen, in words [1]: inhibiting MSI binding activity

Compound: ssRNA Oligo #8: non-specific ssRNA oligo AGGGAUCGAAAAUUG, 15 nt, no binding motif (RNA, backbone not given here)
Binding affinity(EMSA) LIN28A [6]: high affinity

Compound: MSI Oligo #4: ssRNA oligo GUAGUAGUAGUAGUA, 15 nt, 4 MSI binding motifs (RNA, backbone not given here)
Binding affinity(EMSA) MSI1 [7]: highest affinity
Binding affinity(EMSA) MSI2 [8]: highest affinity
Binding affinity(EMSA) LIN28A [6]: highest affinity

MSI inhibition activity in FP pilot screen, in words [1]: inhibiting MSI binding activity
Compound: CC(=O)[C@]1(O)Cc2c(O)c3c(c(O)c2[C@@H](O[C@H]2C[C@H](N)[C@H](O)[C@H](C)O2)C1)C(=O)c1ccccc1C3=O [idarubicin, reference compound]

Compound: COc1cccc2c1C(=O)c1c(O)c3c(c(O)c1C2=O)C[C@@](O)(C(C)=O)C[C@@H]3O[C@H]1C[C@H](N)[C@H](O)[C@H](C)O1 [daunorubicin, reference compound]
MSI inhibition activity in FP pilot screen, in words [1]: inhibiting MSI binding activity
